Laboratory results as given in PubChem BioAssay.
Inconclusive results are not listed.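 The calls were made as follows, unless noted: active = RAM network inhibition above 8.4% in each of two replicates, 3 SD over the compound average; inconclusive = above 8.4% inhibition in only one replicate; inactive = 8.4% inhibition or less in each replicate.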

Tests used:
[1] = S. cerevisiae growth inhibition in permissive medium (OD615), pilot counter-assay for S. cerevisiae lifespan shortening project, permissive growth control (AID 705;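 active = growth inhibition above 25% in both replicates, a cutoff set 3 SD above the mean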); conditions: OD615, 24 h, at 10 µM, stronger effect = higher value
Method in brief: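 Test system: Saccharomyces cerevisiae strain carrying genetically modified DeaD replicative-lifespan system; buffer or medium: SC raffinose/galactose permissive medium; dosing: one dose 10 µM, DMSO 0.25% final; times: 24 h exposure, 30 °C; measured by: OD at 615 nm; read-out basis: growth inhibition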

[2] = S. cerevisiae growth inhibition in restrictive medium, OD615, pilot screen, restrictive growth control, yeast lifespan reduction project (AID 706;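 active = growth inhibition above a set limit, 3 SD over mean compound inhibition, in both replicates, cut at about 43% in these data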;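 also: modified DeaD lifespan yeast strain shifted to restrictive glucose medium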); conditions: OD615, 48 h, at 10 µM, stronger effect = higher value
Method in brief: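 material = engineered S. cerevisiae DeaD strain | buffer or medium = glucose-based CSMM-D restrictive medium | dosing = one concentration, 10 µM final, 0.25% DMSO | schedule = 4 h pre-growth plus 48 h compound exposure, 30 °C | detection = OD615 absorbance reading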

[3] = doxorubicin toxicity protection in MRP-1 cells – H69AR cells, CellTiter-Glo, duplicate, MRP-1 activator project, pilot screen (AID 807;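 active = viability increase at or above a cutoff of the median across tested compounds plus 3 SD, cut at about 8.5% in these data, passing the limit was not always enough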;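 also: compound pretreatment 18-22 h then 72 h combined with doxorubicin; 0% = doxorubicin alone and 100% = vehicle without doxorubicin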); conditions: H69AR viability with doxorubicin, CellTiter-Glo luminescence; at 10 µM; stronger effect = higher value
[4] = viability of HCT116 without oncogenic beta-catenin – human colon tumor cells, pilot screen (AID 823;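 active = cell viability at or below a set limit in both duplicate runs, the limit being the all-compound median minus 4 SD, cut at about 23% in these data, passing the limit was not always enough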;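 also: 0% = wells killed by 20 µM Hyamine and 100% = untreated DMSO cell wells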); conditions: HCT116 beta-catenin knockout viability, CellTiter-Glo, 60 h; at 10 µM; stronger effect = lower value
[5] = viability of PTEN-null HCT116 cells – cell-based, HCT116 clonal line, CellTiter-Glo, pilot screen (AID 824;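 active = viability at or below 27.92% in each of two runs, the all-compound median minus 4 SD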;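 also: 0% = 20 µM Hyamine control and 100% = vehicle cell control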); conditions: HCT116 PTEN-deleted viability, 60 h, at 10 µM, stronger effect = lower value
[6] = RAM pathway blockade in budding yeast – dse1pr::URA3 reporter, 5-FOA selection, pilot screen (AID 869;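 active = inhibition over a set limit, the all-compound mean plus 3 SD, in both replicate runs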;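 also: 0% = DMSO wells with no growth and 100% = 10 µM 1-NA-PP1 with full growth; RAM network block rescues cells from 5-FOA so hits raise OD615 growth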); conditions: S. cerevisiae dse1pr::URA3 5-FOA growth, OD615, 2 d; at 10 µM; stronger effect = higher value; strain carries analog-sensitive mutant Cbk1 kinase
[7] = RAM signaling pathway blockade in yeast – S. cerevisiae, Pdr1DBD-CYC8 efflux-inhibited sensitized strain, primary screen (AID 1298);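 also: 0% = DMSO untreated cells without growth and 100% = 10 µM 1-NA-PP1 full growth; higher means more yeast growth rescued from 5-FOA killing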; conditions: S. cerevisiae cbk1-as DSE1-URA3 strain, 5-FOA growth OD615, 2 d; at 50 µM; stronger effect = higher value

CC1C(c2ccccc2)=[N+]([O-])C2(CCCC2)N1O (configuration not stated)
inactive: growth inhibition [1] -2.46% | growth inhibition [2] -6.78% | viability increase [3] -3.01% | viability [4] 97% | viability [5] 96.6% | inhibition [6] 1.53% | RAM network inhibition [7] 1.41%

OC(CN1C2=NCCCN2c2ccccc21)c1ccc(Cl)cc1 (configuration not stated)
inactive: growth inhibition [1] -8.91% | growth inhibition [2] 2.81% | viability increase [3] -4.02% | viability [4] 73.8% | viability [5] 76.1% | inhibition [6] 1.26% | RAM network inhibition [7] 3.02%

CC(=O)c1ccc(OCC(O)CN2CCN(c3ccccn3)CC2)cc1 (configuration not stated)
inactive: growth inhibition [1] 2.13% | growth inhibition [2] 4.88% | viability increase [3] 0.37% | viability [4] 102% | viability [5] 103% | inhibition [6] 1.18% | RAM network inhibition [7] 2.51%

CCOC(=O)c1c(C)c(-c2ccccc2)n(CC(=O)N2CCCC2)c1C
inactive: growth inhibition [1] -8.25% | growth inhibition [2] -12.4% | viability increase [3] -3.38% | viability [4] 87.6% | viability [5] 92.3% | inhibition [6] 1.31% | RAM network inhibition [7] 2.73%

Cc1onc(-c2ccccc2Cl)c1C(=O)NCC1CCCO1 (configuration not stated)
inactive: growth inhibition [1] -0.6% | growth inhibition [2] 3.56% | viability increase [3] -1.44% | viability [4] 88.7% | viability [5] 95.8% | inhibition [6] 1.24% | RAM network inhibition [7] -0.74%

COC(=O)N1CC(C)N(C(=O)OC)CC1C (configuration not stated)
inactive: growth inhibition [1] -8.79% | growth inhibition [2] 3.85% | viability increase [3] -2.14% | viability [4] 95.2% | viability [5] 95.6% | inhibition [6] 0.745% | RAM network inhibition [7] 6.61%

COc1ccc(C(C)(C)C)cc1NC(=O)COC(=O)c1cnc(C)cn1
inactive: growth inhibition [1] -4.5% | growth inhibition [2] -5.05% | viability increase [3] -2.09% | viability [4] 97.3% | viability [5] 94.3% | inhibition [6] 0.395% | RAM network inhibition [7] 4.9%

CC(=O)c1ccc(C(=O)Nc2ccc(N3CCOCC3)cc2)cc1
inactive: growth inhibition [1] -0.45% | growth inhibition [2] 2.98% | viability increase [3] 3.45% | viability [4] 98.5% | viability [5] 99.6% | inhibition [6] 0.45% | RAM network inhibition [7] 2.61%

CC(=O)NC1(c2ccccc2)CCN(Cc2nnnn2C(C)(C)C)CC1
inactive: growth inhibition [1] -11.8% | growth inhibition [2] -17.9% | viability increase [3] -0.8% | viability [4] 102% | viability [5] 96% | inhibition [6] 3.53% | RAM network inhibition [7] 1.62%

COc1ccc(OC)c(NC(=O)c2ccc(NC(C)=O)cc2)c1
inactive: growth inhibition [1] -22.5% | growth inhibition [2] -12.5% | viability increase [3] 0.76% | viability [4] 109% | viability [5] 101% | inhibition [6] 1.2% | RAM network inhibition [7] 5.24%

Cc1nc2cc(C(=O)O)ccc2n1-c1ccccc1
inactive: growth inhibition [1] -11.5% | growth inhibition [2] -0.12% | viability increase [3] -2.1% | viability [4] 109% | viability [5] 94.8% | inhibition [6] 1.99% | RAM network inhibition [7] 1.31%

C=C(Br)Cn1c(CC(C)C)nc2ccccc21
inactive: growth inhibition [1] 13.3% | growth inhibition [2] -14.3% | viability increase [3] -4.96% | viability [4] 85.1% | viability [5] 83.7% | inhibition [6] 0.265% | RAM network inhibition [7] 4.37%

COc1ccc(N2CCN(C(=O)c3ccc(CS(=O)(=O)c4ccc(OC)cc4)o3)CC2)cc1
inactive: growth inhibition [1] -9.34% | growth inhibition [2] -3.61% | viability increase [3] -1.85% | viability [4] 92.1% | viability [5] 79.2% | inhibition [6] 1.83% | RAM network inhibition [7] 4.78%

COc1cccc(-c2nnc(SCC(=O)N3CC(C)CC(C)C3)o2)c1 (configuration not stated)
inactive: growth inhibition [1] -6.77% | growth inhibition [2] -0.75% | viability increase [3] -3.25% | viability [4] 98% | viability [5] 90.5% | inhibition [6] 0.535% | RAM network inhibition [7] 0.7%

Cn1c(C(=O)N2CCN(Cc3ccccc3)CC2)cc2c(=O)n(C)c3ccccc3c21
inactive: growth inhibition [1] 7.94% | growth inhibition [2] 3.57% | viability increase [3] -4.21% | viability [4] 74.8% | viability [5] 74.8% | inhibition [6] 0.905% | RAM network inhibition [7] 1.37%

Cc1cc2oc3c(c(=O)c2cc1C)C(c1ccc(F)cc1)N(CCCN1CCOCC1)C3=O (configuration not stated)
inactive: growth inhibition [1] 4.43% | growth inhibition [2] -11.3% | viability increase [3] -2.77% | viability [4] 98.5% | viability [5] 96% | inhibition [6] 1.74% | RAM network inhibition [7] 1.83%

Cn1cccc1Cc1nnc(SCC(=O)NCCc2ccccc2)n1-c1ccc(F)cc1
inactive: growth inhibition [1] -6.41% | growth inhibition [2] 5.7% | viability increase [3] -2.38% | viability [4] 93.7% | viability [5] 93.3% | inhibition [6] 2.35% | RAM network inhibition [7] 5.42%

CC(=NCCN1CCOCC1)C1=C(O)c2ccccc2C1=O
inactive: growth inhibition [1] -5.16% | growth inhibition [2] -12.6% | viability increase [3] -1.7% | viability [4] 103% | viability [5] 100% | inhibition [6] 1.3% | RAM network inhibition [7] -0.73%

COc1ccccc1C(=O)Nc1nnc(-c2ccc(Cl)cc2)o1
inactive: growth inhibition [1] -2.96% | growth inhibition [2] 1.53% | viability increase [3] -1.3% | viability [4] 103% | viability [5] 98.1% | inhibition [6] 0.395% | RAM network inhibition [7] -0.25%

O=C1CCCN1CC(CN1CCOCC1)Sc1nnnn1-c1ccccc1 (configuration not stated)
inactive: growth inhibition [1] -0.73% | growth inhibition [2] 7.22% | viability increase [3] -3.37% | viability [4] 100% | viability [5] 105% | inhibition [6] 1.56% | RAM network inhibition [7] 5.8%

CS(=O)(=O)N(CC(=O)NCc1ccco1)c1cc(C(F)(F)F)ccc1Cl
inactive: growth inhibition [1] 0.43% | growth inhibition [2] -4.23% | viability increase [3] -3.09% | viability [4] 99% | viability [5] 92.8% | inhibition [6] 0.68% | RAM network inhibition [7] 2.65%

Cc1nc2ccccc2c2oc(C(=O)Nc3ccc4c(c3)OCCO4)cc12
inactive: growth inhibition [1] 6.06% | growth inhibition [2] 10.4% | viability increase [3] -1.19% | viability [4] 87.7% | viability [5] 95.3% | inhibition [6] -0.63% | RAM network inhibition [7] 8.55%

COc1cccc(N(CC(=O)NCc2cccnc2)S(C)(=O)=O)c1
inactive: growth inhibition [1] -11.3% | growth inhibition [2] -4.04% | viability increase [3] -1.47% | viability [4] 95.1% | viability [5] 94.6% | inhibition [6] 0.625% | RAM network inhibition [7] 3.01%

Cc1cc(C)c2c(n1)SCC(=O)N2CC(=O)NCCC1=CCCCC1
inactive: growth inhibition [1] -0.205% | growth inhibition [2] 4.58% | viability increase [3] -0.04% | viability [4] 103% | viability [5] 92.9% | inhibition [6] 0.52% | RAM network inhibition [7] 2.59%

O=C1NC(c2ccco2)Nc2sc3c(c21)CCN(Cc1ccccc1)C3 (configuration not stated)
inactive: growth inhibition [1] 4.68% | growth inhibition [2] 17.8% | viability increase [3] -3.01% | viability [4] 103% | viability [5] 94% | inhibition [6] 1.84% | RAM network inhibition [7] 3.69%

Cn1cccc1Cc1nnc(SCC(=O)Nc2ccc3c(c2)OCO3)n1-c1ccc(F)cc1
inactive: growth inhibition [1] 8.39% | growth inhibition [2] 14.1% | viability increase [3] -1.95% | viability [4] 90.4% | viability [5] 91.3% | inhibition [6] 1.56% | RAM network inhibition [7] 8.29%

CCn1c(N)nc2c1c(=O)n(C)c(=O)n2C
inactive: growth inhibition [1] 4.48% | growth inhibition [2] -1.29% | viability increase [3] -1.39% | viability [4] 108% | viability [5] 98.9% | inhibition [6] 0.32% | RAM network inhibition [7] 2.67%

O=C(O)CCC(=O)N1CCc2cc(S(=O)(=O)Nc3ccc4c(c3)OCCO4)ccc21
inactive: growth inhibition [1] -4.35% | growth inhibition [2] -7.19% | viability increase [3] -1.45% | viability [4] 94% | viability [5] 96.3% | inhibition [6] 0.535% | RAM network inhibition [7] -1.56%

O=C(c1ccc(S(=O)(=O)N2CCOCC2)cc1)N1CCN(c2ccccc2)CC1
inactive: growth inhibition [1] -12.5% | growth inhibition [2] 2.02% | viability increase [3] 0.13% | viability [4] 93.7% | viability [5] 101% | inhibition [6] 1.82% | RAM network inhibition [7] 1.64%

O=C(CC12CC3CC(CC(C3)C1)C2)N1CCOCC1
inactive: growth inhibition [1] 6.71% | growth inhibition [2] 1.68% | viability increase [3] -0.17% | viability [4] 102% | viability [5] 102% | inhibition [6] 1.39% | RAM network inhibition [7] 7.72%

Cn1c(C(=O)N2CCN(c3ccccc3F)CC2)cc2c(=O)n(C)c3ccccc3c21
inactive: growth inhibition [1] -2.8% | growth inhibition [2] -4.68% | viability increase [3] -2.61% | viability [4] 100% | viability [5] 98.6% | inhibition [6] 2.54% | RAM network inhibition [7] 1.59%

Cc1ccc(-c2nnc(N3CCCCC3)c3ccccc23)cc1S(=O)(=O)N1CCN(C)CC1
inactive: growth inhibition [1] -1.95% | growth inhibition [2] -1.92% | viability increase [3] -5.28% | viability [4] 48% | viability [5] 60.2% | inhibition [6] 0.285% | RAM network inhibition [7] -2.14%

CCC(Sc1nncn1C)C(=O)Nc1nnc(-c2ccc(Cl)cc2)s1 (configuration not stated)
inactive: growth inhibition [1] 5.38% | growth inhibition [2] 32.9% | viability increase [3] -2.63% | viability [4] 94.1% | viability [5] 93.5% | inhibition [6] 0.955% | RAM network inhibition [7] 4.37%

CC(=O)N1C(C(=O)O)CSC1c1ccc(C)cc1 (configuration not stated)
inactive: growth inhibition [1] 4.69% | growth inhibition [2] 8.76% | viability increase [3] -0.04% | viability [4] 95.3% | viability [5] 95.6% | inhibition [6] -0.43% | RAM network inhibition [7] -1.41%

CC(C)OCCCNC(=O)c1cc2c(=O)n(C)c3ccccc3c2n1C
inactive: growth inhibition [1] 0.55% | growth inhibition [2] -0.705% | viability increase [3] -2.09% | viability [4] 103% | viability [5] 97% | inhibition [6] 0.185% | RAM network inhibition [7] 3.23%

CCSc1nnc(-c2ccc(Cl)cc2Cl)o1
inactive: growth inhibition [1] -10.3% | growth inhibition [2] -5.92% | viability increase [3] -5.13% | viability [4] 83.5% | viability [5] 85.4% | inhibition [6] 1.65% | RAM network inhibition [7] 2.2%
